Test results as given in ChEMBL document CHEMBL1132719, “cycloSal-Pronucleotides of 2'-fluoro-ara- and 2'-fluoro-ribo-2',3'- dideoxyadenosine as a strategy to bypass a metabolic blockade” (J Med Chem, 1999).

How the values were obtained:
C3H/3T3 [1] = assay: (§1) Effect of compound against Moloney murine sarcoma virus (MSV)-induced transformation of C3H/3T3 embryo murine fibroblasts; format: functional, cell-based; conditions: Mus musculus
Outline: (§2)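 C3H/3T3 cells seeded at 20 000 cells/mL and grown 24 h, then infected with 80 focus-forming units of MSV for 120 min. Medium was replaced with fresh medium containing the test compound. Transformation was examined microscopically after 6 days. EC50 is the concentration giving 50% inhibition of transformation. MCC is the minimum concentration causing microscopically visible morphological alteration of the cultures.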

[2] = Hydrolysis half life in phosphate buffer.; format: ADME
Outline: (§3)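 Triester at 0.71 mM final in 25 mM Sørensen phosphate buffer, pH 7.3, 37 °C, with AZT as internal standard. Aliquots were frozen in liquid air, then analysed by RP-HPLC (UV 260 nm). k was taken from the slope of the log degradation curve of the starting triester and t1/2 derived from k. Values are the mean of duplicates, in hours.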

CCRF-CEM [3] = assay: Antiviral activity evaluated as the ability to inhibit the replication of HIV-1 in human T-lymphocytic cells (CEM); format: functional, cell-based
Outline: (§4)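 CEM cells at 4 × 10^5 cells/mL infected with HIV-1 (HTLV-IIIB) or HIV-2 (ROD) at ~100 CCID50 per mL. Virus stocks came from infected MT-4 supernatants. Infected cells were mixed with serial compound dilutions. Giant cell formation was scored microscopically after 4–5 days. EC50 is the 50% effective concentration.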

C3H/3T3 [4] = assay: (§5) Minimal cytotoxic concentration required to cause morphological alteration of C3H/3T3 fibroblast culture cells; format: functional; conditions: Mus musculus; outline: as §2
CCRF-CEM [5] = assay: Cytotoxic concentration in Wild Type CEM cells; format: functional; conditions: Homo sapiens
[6] = Partition coefficient (logP); format: physicochemical; conditions: octanol/water
Outline: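 Compound dissolved in 1-octanol, then an equal volume of water added. Phases were vortexed 10 min and separated by centrifugation. Each phase was analysed by RP-HPLC (UV 260 nm). P was calculated from the peak areas of the aqueous and organic phases.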

CCRF-CEM [7] = assay: Antiviral activity evaluated as the ability to inhibit the replication of HIV-2 in human T-lymphocytic cells (CEM); format: functional, cell-based; outline: as §4
[8] = Selectivity index by CC50 of CEM cells/EC50 of CEM cells against HIV-1; format: functional, CCRF-CEM
C3H/3T3 [9] = assay: as §1; format: functional, cell-based; conditions: Mus musculus; remark: listed apart in the source
Outline: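 C3H/3T3 murine embryo fibroblasts seeded at 20 000 cells/mL, incubated 24 h, then infected for 120 min with 80 focus-forming units of Moloney murine sarcoma virus. Medium then replaced with fresh medium containing serial compound concentrations. Cell transformation scored microscopically after 6 days; EC50 taken as the concentration giving 50% inhibition of virus-induced transformation.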

C3H/3T3 [10] = assay: as §5; format: functional; conditions: Mus musculus; remark: listed apart in the source
[11] = Hydrolysis half life in phosphate buffer; format: ADME; outline: as §3

Structure (SMILES)	EC50 (C3H/3T3 [1])	half-life [2]	EC50 (CCRF-CEM [3])	MCC (C3H/3T3 [4])	CC50 (CCRF-CEM [5])	logP [6]	EC50 (CCRF-CEM [7])	SI [8]	EC50 (C3H/3T3 [9])	MCC (C3H/3T3 [10])	half-life [11]
Cc1cccc2c1OP(=O)(OC[C@@H]1C[C@@H](F)[C@H](n3cnc4c(N)ncnc43)O1)OC2 (stereo not given in full)	2.83 µM	23.4 h	11.7 µM	> 50 µM	118 µM	0.93	12.5 µM	10	–	–	–
Nc1ncnc2c1ncn2[C@H]1CC[C@@H](CO)O1	–	–	4.33 µM	–	> 250 µM	–	4.55 µM	>57	39.1 µM	> 50 µM	–
Nc1ncnc2c1ncn2C1OC(COP2(=O)OCc3ccccc3O2)C[C@@H]1F (stereo not given in full)	1.7 µM	–	4.53 µM	> 50 µM	137 µM	0.95	1.85 µM	74	–	–	8.9 h
Cc1cccc2c1OP(=O)(OCC1C[C@H](F)C(n3cnc4c(O)ncnc43)O1)OC2 (stereo not given in full)	> 50 µM	22.2 h	3.57 µM	> 50 µM	> 250 µM	0.51	3.57 µM	26	–	–	–
Nc1ncnc2c1ncn2C1OC(COP2(=O)OCc3ccccc3O2)C[C@H]1F (stereo not given in full)	4.7 µM	8.4 h	19 µM	> 50 µM	> 250 µM	0.72	13 µM	>19	–	–	–
COc1ccc2c(c1)COP(=O)(OCC1C[C@@H](F)C(n3cnc4c(N)ncnc43)O1)O2 (stereo not given in full)	–	12.3 h	20 µM	–	> 250 µM	0.71	25 µM	>12	–	–	–
OCC1C[C@@H](F)C(n2cnc3c(O)ncnc32)O1 (stereo not given in full)	> 50 µM	–	> 250 µM	> 50 µM	> 250 µM	-0.96	> 250 µM	–	–	–	–
Cc1cccc2c1OP(=O)(OCC1C[C@@H](F)C(n3cnc4c(O)ncnc43)O1)OC2 (stereo not given in full)	> 50 µM	22.7 h	75 µM	> 50 µM	> 250 µM	0.24	31.7 µM	>8	–	–	–
OCC1C[C@H](F)C(n2cnc3c(O)ncnc32)O1 (stereo not given in full)	> 50 µM	–	41.7 µM	> 50 µM	> 250 µM	-1.19	30 µM	>8	–	–	–
COc1ccc2c(c1)COP(=O)(OCC1C[C@H](F)C(n3cnc4c(N)ncnc43)O1)O2 (stereo not given in full)	–	13 h	1.5 µM	–	121 µM	1.04	5.67 µM	–	–	–	–
Cc1cccc2c1OP(=O)(OC[C@@H]1C[C@H](F)C(n3cnc4c(N)ncnc43)O1)OC2 (single isomer, unassigned)	–	21.6 h	3.67 µM	–	146 µM	1.29	3.3 µM	44	–	–	–
Nc1ncnc2c1ncn2[C@@H]1OC(CO)C[C@H]1F (single isomer, unassigned)	–	–	> 250 µM	–	> 250 µM	-0.2	> 250 µM	–	> 50 µM	> 50 µM	–
Nc1ncnc2c1ncn2[C@@H]1O[C@H](CO)C[C@@H]1F [LODENOSINE]	–	–	36.7 µM	–	> 250 µM	-0.16	40 µM	>6.8	> 50 µM	> 50 µM	–
Cc1cn([C@H]2C=C[C@@H](CO)O2)c(=O)[nH]c1=O [STAVUDINE]	–	–	–	–	56 µM	–	–	–	–	–	–
